Screening results as filed in PubChem BioAssay.
Arrestin-AP2 inh = blocks beta-arrestin peptide binding to AP2 adaptin | inhibition, % at 10 µM | FITC-arrestin peptide / GST-AP2 beads, flow cytometry; AP2 beta2 appendage carries R879A mutation | 340,000 tested, 0.31% active;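 active = inhibition above a set limit, near 3 SD of compounds lacking own fluorescence, cut at about 54% in these data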;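 note: plate controls were DMSO wells for no effect and 5 µM unlabelled arrestin peptide for full effect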
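System: GST-AP2 R879A glutathione beads; medium: PBS, Tween 20 0.05%, BSA 0.1%; reagent: fluorescein-tagged arrestin peptide at 50 nM final; schedule: pre-incubation 12 min, peptide binding 1 h, room temperature; detection: flow cytometry, FL1 (488/535 nm); read-out: inhibition as reduced fluorescein signal on beads, percent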
PLCb3 inh = inhibitors of human phospholipase C beta3. Purified PLC-beta3, fluorogenic substrate, fluorescence. inhibition, % at 12.2 µM. 370,000 tested, 0.18% active. AID 720704; in the data active = inhibition above about 11%;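 note: 0% = median of compound wells on plate and 100% = full blocker control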
Target sequence (Q01970 whole entry, looked up): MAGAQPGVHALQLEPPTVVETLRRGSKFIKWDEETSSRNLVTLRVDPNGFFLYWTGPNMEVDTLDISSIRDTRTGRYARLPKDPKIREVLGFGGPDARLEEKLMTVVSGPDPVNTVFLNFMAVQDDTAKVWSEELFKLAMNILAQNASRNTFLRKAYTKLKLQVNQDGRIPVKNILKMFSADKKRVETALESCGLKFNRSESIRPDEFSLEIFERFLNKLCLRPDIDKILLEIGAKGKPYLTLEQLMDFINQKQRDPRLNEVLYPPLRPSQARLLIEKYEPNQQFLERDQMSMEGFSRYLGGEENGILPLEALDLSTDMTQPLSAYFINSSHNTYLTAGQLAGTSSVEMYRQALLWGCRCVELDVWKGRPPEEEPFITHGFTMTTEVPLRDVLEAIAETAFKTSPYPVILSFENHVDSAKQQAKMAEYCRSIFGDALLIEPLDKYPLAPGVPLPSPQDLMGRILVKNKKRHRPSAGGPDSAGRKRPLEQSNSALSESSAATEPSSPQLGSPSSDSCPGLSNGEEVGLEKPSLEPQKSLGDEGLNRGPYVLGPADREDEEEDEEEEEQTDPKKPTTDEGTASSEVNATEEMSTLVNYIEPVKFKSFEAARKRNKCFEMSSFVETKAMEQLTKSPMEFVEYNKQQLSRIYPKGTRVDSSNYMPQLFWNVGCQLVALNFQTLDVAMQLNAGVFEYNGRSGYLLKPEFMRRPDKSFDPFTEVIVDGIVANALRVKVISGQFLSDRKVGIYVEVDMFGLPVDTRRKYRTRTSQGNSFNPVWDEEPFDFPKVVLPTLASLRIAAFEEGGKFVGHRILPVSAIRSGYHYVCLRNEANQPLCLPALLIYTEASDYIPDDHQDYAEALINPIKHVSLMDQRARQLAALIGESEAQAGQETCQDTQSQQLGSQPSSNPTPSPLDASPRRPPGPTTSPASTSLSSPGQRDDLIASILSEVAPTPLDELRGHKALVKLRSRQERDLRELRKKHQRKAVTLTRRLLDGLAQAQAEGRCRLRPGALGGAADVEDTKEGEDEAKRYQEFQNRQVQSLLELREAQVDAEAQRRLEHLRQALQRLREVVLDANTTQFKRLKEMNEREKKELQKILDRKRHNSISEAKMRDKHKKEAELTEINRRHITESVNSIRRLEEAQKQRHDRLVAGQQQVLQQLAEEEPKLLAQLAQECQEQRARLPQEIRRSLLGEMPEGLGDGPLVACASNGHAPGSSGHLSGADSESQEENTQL
PLC-gamma1 inh = PLC-gamma1 (human) inhibition, primary screen. purified PLC-gamma1, fluorogenic substrate, fluorescence. inhibition, % at 12.2 µM. 370,000 tested, 0.84% active. AID 720700; in the data active = inhibition above about 9.5%
NTR1 agonist = activates human neurotensin receptor 1; P30989; NTR1-U2OS beta-arrestin-GFP spot imaging, agonist mode; activation, % at 20 µM; 330,000 tested, 0.17% active; AID 493036;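 active = activation at or above 40% of the spot to cytoplasm intensity ratio, with at least 20 cells analyzed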;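 note: 0% = DMSO without peptide and 100% = 100 nM NTR1 peptide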
Arr-AP2 CP1 = blocks beta-arrestin peptide binding to human AP2. shares compounds with Arrestin-AP2 inh. GST-AP2 beads, FITC arrestin peptide binding, flow cytometry; GST-fused beta2-adaptin appendage, R879A mutant. inhibition, % at 10 µM. 1,300 tested, 2% active. AID 504908;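 active = inhibition above a set limit, roughly 3 SD of non-fluorescent compound noise, cut at about 38% in these data; inactive = inhibition at or below that limit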;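 note: loss of bead fluorescence from 50 nM FITC arrestin peptide bound to appendage; 0% = negative control wells and 100% = excess unlabelled arrestin peptide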
GST-FITC bead = counter-screen for beta-arrestin AP2 inhibitors: GST-GSH bead binding; 1,300 tested, 2% active; GST-fluorescein binding to GSH beads, fluorescence; AID 588338; inhibition, % at 10 µM; shares compounds with Arrestin-AP2 inh;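 active = inhibition above 50%, about 3 SD of the inhibition seen with non-fluorescent compounds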;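 note: fluorescein maleimide labelled GST captured on 4 micron glutathione beads; higher means more loss of bead fluorescence from quenching or blocked binding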
An asterisk follows results filed as active. In the library only some 1.3% were active in any assay of this set; here they are far more common.

What do the screens show for `COc1ccc(OC)c(NC(=O)CSc2nnc(CCCO)n2-c2ccccc2)c1`?
Arrestin-AP2 inh: 90*; PLCb3 inh: -3; PLC-gamma1 inh: -1; NTR1 agonist: 0; Arr-AP2 CP1: -9; GST-FITC bead: -1

Results for Cc1cccc(NS(=O)(=O)c2cccc(C(=O)NCC3(N4CCCCC4)CCCCC3)c2)c1 ?
Arrestin-AP2 inh: -10; PLCb3 inh: 0; PLC-gamma1 inh: 1; NTR1 agonist: 1; Arr-AP2 CP1: -5; GST-FITC bead: -3

How did COc1ccc(C(=O)OCC(=O)N2CCOCC2)cc1S(=O)(=O)N1CCOCC1 do in these assays?
Arrestin-AP2 inh: 34; PLCb3 inh: -4; PLC-gamma1 inh: 0; NTR1 agonist: 0

What do the screens show for `N/C(=N\OC(=O)c1ccc2c(c1)OCO2)c1ccc(Cl)cc1`?
Arrestin-AP2 inh: 8; PLCb3 inh: 6; PLC-gamma1 inh: 4; NTR1 agonist: 0

Results for CCCCNC(=O)Cn1nc([N+](=O)[O-])c([N+](=O)[O-])c1C ?
Arrestin-AP2 inh: 69*; PLCb3 inh: 4; PLC-gamma1 inh: 4; NTR1 agonist: 2; Arr-AP2 CP1: 18; GST-FITC bead: -5

What do the screens show for `COc1ccc(OC)c(NC(=O)c2cc3c(Cl)nc4ccccc4c3s2)c1`?
Arrestin-AP2 inh: 104*; PLCb3 inh: -1; PLC-gamma1 inh: 1; NTR1 agonist: 7; Arr-AP2 CP1: -7; GST-FITC bead: -11

How did COC(=O)C[C@@H]1CC[C@@H]2[C@H](COc3ccc(NC(=O)c4ccc5c(c4)OCO5)cc3C(=O)N2C)O1 do in these assays?
PLCb3 inh: 0; PLC-gamma1 inh: -2

What do the screens show for `O=C(Cc1ccccc1C(=O)O)Nc1cccc2ccccc12`?
Arrestin-AP2 inh: 60*; PLCb3 inh: -109; PLC-gamma1 inh: -80; NTR1 agonist: -1; Arr-AP2 CP1: 6; GST-FITC bead: -4

What do the screens show for `COc1ccc(-n2ncc(S(=O)(=O)c3ccccc3)c2-c2ccc(Cl)cc2)cc1`?
Arrestin-AP2 inh: 6; PLCb3 inh: 3; PLC-gamma1 inh: 5; NTR1 agonist: 2

What do the screens show for `CCC(=O)Nc1ccc(-c2ccc(N3CCN(C)CC3)nn2)cc1`?
Arrestin-AP2 inh: 55*; NTR1 agonist: 0; Arr-AP2 CP1: -3; GST-FITC bead: -4

Results for O=c1[nH]c2cc(NCCO)c([N+](=O)[O-])cc2[nH]1 ?
Arrestin-AP2 inh: 70*; PLCb3 inh: -1; PLC-gamma1 inh: 3; NTR1 agonist: 0; Arr-AP2 CP1: 1; GST-FITC bead: 2

Results for CC(C)(C)c1ccc(C#C[C@@H]2C=C[C@@H](O)[C@@H](COC(=O)NCc3ccccc3)O2)cc1 ?
PLCb3 inh: 9; PLC-gamma1 inh: 1

How did CC(C)(N[C@@H](Cc1c[nH]c2ccccc12)C(=O)NCC(c1ccccc1)c1ccccc1)C(=O)NC1CCCCC1 do in these assays?
PLCb3 inh: 2; PLC-gamma1 inh: 2

How did Cc1ccc(/C(COc2ccccc2O)=N\O)cc1 do in these assays?
Arrestin-AP2 inh: 57*; PLCb3 inh: 2; PLC-gamma1 inh: 0; NTR1 agonist: 1; Arr-AP2 CP1: 8; GST-FITC bead: 0

How did N#Cc1c(N)sc(=S)c2c1CCCC2 do in these assays?
Arrestin-AP2 inh: 89*; PLCb3 inh: -23; PLC-gamma1 inh: -24; NTR1 agonist: -2; Arr-AP2 CP1: -3; GST-FITC bead: -3

How did COc1ccc(NC(=O)c2ccc(=O)[nH]c2)cc1S(=O)(=O)N1CCOCC1 do in these assays?
Arrestin-AP2 inh: 39; PLCb3 inh: 6; PLC-gamma1 inh: -1; NTR1 agonist: 0; Arr-AP2 CP1: 3; GST-FITC bead: -6

Results for CN(C(=O)COC(=O)Cc1c[nH]c2ccccc12)c1c(N)n(Cc2ccccc2)c(=O)[nH]c1=O ?
Arrestin-AP2 inh: -3; PLCb3 inh: -7; PLC-gamma1 inh: -2; NTR1 agonist: -3

How did Cc1ccccc1NC(=O)[C@@H]1CCCN1S(=O)(=O)c1cccc2cccnc12 do in these assays?
PLCb3 inh: 4; PLC-gamma1 inh: 5

What do the screens show for `CN(Cc1ccccc1)C(=O)OCc1cn(Cc2ccc(F)cc2F)nn1`?
PLCb3 inh: 0; PLC-gamma1 inh: -3
